The values that follow come from ChEMBL document CHEMBL2176964, “Small molecule inhibitors of Bacillus anthracis protective antigen proteolytic activation and oligomerization” (J Med Chem, 2012).

Calls of active or inactive are those of the source. The rule behind the calls is not given here.

Data set [1] has as its target Protective antigen (Bacillus anthracis) (UniProt P13423). Briefly: Inhibition of Bacillus anthracis Protective antigen assessed as reduction in PA83 level in CHO C4 cells at 100 uM after 1 hr by Western blot analysis relative to untreated-control in presence of lethal factor. The format is cell-based. For orientation: A western blot detects proteins with antibodies after separation by electrophoresis.

For data set [2], the system named is HT-1080. Put plainly: Cytotoxicity against human HT1080 cells at 10 to 100 uM by MTT assay. The following applies: ht-1080, 100 µM. The format is cell-based. The essentials: (§1)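 Compound toxicity was measured in serum-free DMEM with 10 mM Hepes pH 7.3 and gentamicin at 37°C, by MTT read-out. There were two exposure schemes: a 5-h exposure, or a 54-h incubation in which the inhibitor was removed from the medium after 5 h. MTT cannot distinguish growth inhibition from toxicity.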

Data set [3] concerns RAW264.7. Briefly: Cytotoxicity against mouse RAW264.7 cells at 10 to 100 uM by MTT assay. As to conditions: raw264.7, 100 µM. The format is cell-based. In a few lines: as §1
Background: Tetrazolium assays rely on reduction of a dye to a coloured formazan, in cell work by metabolically active cells.

Data set [4] addresses Protective antigen (Bacillus anthracis) (UniProt P13423). Briefly: Inhibition of Bacillus anthracis Protective antigen-mediated cytotoxicity in RAW264.7 cells at 3 uM compound co-treated for 5 hrs with antigen measured after 48 hrs by MTT assay in presence of FP59. The class given is cell-based.
For the next data set, the species on record is Homo sapiens. Put plainly: Inhibition of human furin-mediated TGFalpha-PE38 cleavage at 1 to 100 uM after 1 hr by Western blot analysis. The essentials: (§2)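 Substrate at 100 nM (purified PA for PA83 cleavage; TGFα-PE38 with a furin-cleavable RKKR linker) was mixed with 1, 10 or 100 μM inhibitor, or 1% DMSO. Buffer: 50 mM Hepes pH 7.5, 2 mM CaCl2, 0.5 mM EDTA, 0.2% octyl glucoside. Soluble human furin was added at 1 nM final for 1 h at 37°C. The reaction was boiled in SDS dye, run on a 4–20% gel and blotted with anti-PA or anti-Pseudomonas exotoxin serum.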

Data set [5] addresses Protective antigen (Bacillus anthracis) (UniProt P13423). Briefly: Inhibition of human furin-mediated Bacillus anthracis PA83 cleavage at 1 to 100 uM after 1 hr by Western blot analysis. The essentials: as §2
For data set [6] the target is unchanged. Briefly: Inhibition of Bacillus anthracis Protective antigen assessed as reduction in PA63 level in CHO C4 cells at 100 uM after 1 hr by Western blot analysis relative to untreated-control. The format is cell-based.
The target is the same in data set [7]. Briefly: Inhibition of Bacillus anthracis Protective antigen assessed as reduction in PA83 level in CHO C4 cells at 100 uM after 1 hr by Western blot analysis relative to untreated-control. The format is cell-based.
For data set [8] the target is unchanged. Briefly: Inhibition of Bacillus anthracis Protective antigen-mediated cytotoxicity in RAW264.7 cells by MTT assay in presence of fetal bovine serum. The class given is cell-based.
Data set [9] has the same target. Briefly: Inhibition of Bacillus anthracis Protective antigen-mediated cytotoxicity in RAW264.7 cells at 10 uM compound co-treated for 5 hrs with antigen by MTT assay in presence of lethal factor. The format is cell-based.
The target is the same in data set [10]. Put plainly: Inhibition of Bacillus anthracis Protective antigen-mediated cytotoxicity in human HT1080 cells by MTT assay in presence of fetal bovine serum. As to conditions: HT-1080. The format is cell-based.
Data set [11] shares this target. Put plainly: Inhibition of matrix metalloprotease activated Bacillus anthracis Protective antigen-mediated cytotoxicity in HT1080 cells at 100 uM compound co-treated for 5 hrs with antigen measured after 48 hrs by MTT assay in presence of FP59. The class given is cell-based. The following applies: HT-1080.
Data set [12] shares this target. Put plainly: Inhibition of Bacillus anthracis Protective antigen-mediated cytotoxicity in HT1080 cells at 100 uM compound co-treated for 5 hrs with antigen measured after 48 hrs by MTT assay in presence of FP59. The following applies: HT-1080. The format is cell-based.
Data set [13] shares this target. Put plainly: Inhibition of Bacillus anthracis Protective antigen-mediated cytotoxicity in RAW264.7 cells at 100 uM compound co-treated for 5 hrs with antigen measured after 48 hrs by MTT assay in presence of FP59. The format is cell-based.
The target is the same in data set [14]. Put plainly: Inhibition of Bacillus anthracis Protective antigen-mediated cytotoxicity in RAW264.7 cells at 100 uM compound co-treated for 5 hrs with antigen by MTT assay in presence of lethal factor. The class given is cell-based.
Data set [15] has as its system HT-1080. Put plainly: Cytotoxicity against human HT1080 cells compound incubated at 10 to 100 uM for extended period by MTT assay. The class given is cell-based. The following applies: ht-1080, 100 µM. The essentials: as §1
The subject of data set [16] is RAW264.7. Briefly: Cytotoxicity against mouse RAW264.7 cells compound incubated at 10 to 100 uM for extended period by MTT assay. The following applies: raw264.7, 100 µM. The class given is cell-based. The essentials: as §1
Data set [17] concerns the target Protective antigen (Bacillus anthracis) (UniProt P13423). Briefly: Inhibition of Bacillus anthracis Protective antigen-mediated cytotoxicity in RAW264.7 cells compound co-treated for 5 hrs with antigen by MTT assay in presence of lethal factor. The format is cell-based.

Protective antigen (Bacillus anthracis), sequence (P13423 whole entry): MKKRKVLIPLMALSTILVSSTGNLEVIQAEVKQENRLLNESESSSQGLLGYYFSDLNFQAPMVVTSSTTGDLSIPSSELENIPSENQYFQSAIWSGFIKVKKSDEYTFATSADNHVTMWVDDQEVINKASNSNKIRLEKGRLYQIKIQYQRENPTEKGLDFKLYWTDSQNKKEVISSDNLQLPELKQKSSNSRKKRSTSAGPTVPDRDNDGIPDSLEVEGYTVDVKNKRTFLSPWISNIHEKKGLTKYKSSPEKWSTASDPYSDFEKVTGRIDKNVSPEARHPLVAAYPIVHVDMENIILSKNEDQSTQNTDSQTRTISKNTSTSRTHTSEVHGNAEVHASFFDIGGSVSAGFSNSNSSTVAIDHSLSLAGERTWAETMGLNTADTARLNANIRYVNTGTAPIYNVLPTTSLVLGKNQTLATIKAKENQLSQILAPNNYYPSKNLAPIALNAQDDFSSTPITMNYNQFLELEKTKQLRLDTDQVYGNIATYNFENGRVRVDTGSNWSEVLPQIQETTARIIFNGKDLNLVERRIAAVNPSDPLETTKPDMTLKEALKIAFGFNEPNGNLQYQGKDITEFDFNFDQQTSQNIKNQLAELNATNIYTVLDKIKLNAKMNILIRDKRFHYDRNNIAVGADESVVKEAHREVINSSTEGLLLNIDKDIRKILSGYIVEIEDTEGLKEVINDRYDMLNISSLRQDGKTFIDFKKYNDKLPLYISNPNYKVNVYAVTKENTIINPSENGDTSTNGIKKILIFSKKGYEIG

Take `NC(=O)c1ccccc1NC(=O)c1ccc(C(=O)Nc2ccccc2C(N)=O)cc1`: the inhibition result (in data set [1]; in the data set filed under Homo sapiens; in [5]; in [7]; in data set [8]; in data set [10]) was “inactive” in each case. The Activity result in the data set on HT-1080 [2] and with RAW264.7 [3] was “Non-toxic” in each case. Moreover, the inhibition result in data set [4], in data set [6] and in [9] was “Active” in each case.

`O=c1c(O)c(-c2ccc(O)c(O)c2)oc2cc(O)cc(O)c12`: the inhibition result (in data set [1]; in the data set filed under Homo sapiens; in data set [5]; in data set [6]; in [7]; in data set [8]) was “inactive” each time. In addition, the inhibition entry in data set [10] is “inactive”. The inhibition result in data set [11], in data set [12], in data set [13] and in [14] was “Active” in each case.

For the molecule `Oc1ccccc1/C=N/c1ccc(Cc2ccc(/N=C/c3ccccc3O)c(O)c2)cc1O`, the inhibition result (in data set [1]; in the data set listed under Homo sapiens; in data set [7]; in data set [8]; in data set [10]) was “inactive” throughout. Besides, the Activity result in the data set on HT-1080 [15] and in the data set on RAW264.7 [16] was “Toxic” throughout. Moreover, the inhibition entry in data set [4], in data set [5], in data set [6] and in data set [9] was “Active” each time.

Regarding `NC(=O)c1ccccc1NC(=O)c1cccc(C(=O)Nc2ccccc2C(N)=O)c1`, in data set [17], the inhibition result was “Active”.
